Screening data deposited in PubChem BioAssay by Broad Institute.
A selection: hits, their analogues and other compounds. The true share with any hit is near 5.8%.
IDH1 R132H inh – inhibitors of human IDH1 R132H; IDH1 R132H reductase, diaphorase/resazurin fluorescence, 60 min; 70,000 tested, 0.18% active; O75874; inhibition, % at 10 µM; in the data active = inhibition above about 34%; inconclusive = no clear call, values can overlap the other calls; inactive = below about 11%
Target sequence (O75874 whole entry R132H): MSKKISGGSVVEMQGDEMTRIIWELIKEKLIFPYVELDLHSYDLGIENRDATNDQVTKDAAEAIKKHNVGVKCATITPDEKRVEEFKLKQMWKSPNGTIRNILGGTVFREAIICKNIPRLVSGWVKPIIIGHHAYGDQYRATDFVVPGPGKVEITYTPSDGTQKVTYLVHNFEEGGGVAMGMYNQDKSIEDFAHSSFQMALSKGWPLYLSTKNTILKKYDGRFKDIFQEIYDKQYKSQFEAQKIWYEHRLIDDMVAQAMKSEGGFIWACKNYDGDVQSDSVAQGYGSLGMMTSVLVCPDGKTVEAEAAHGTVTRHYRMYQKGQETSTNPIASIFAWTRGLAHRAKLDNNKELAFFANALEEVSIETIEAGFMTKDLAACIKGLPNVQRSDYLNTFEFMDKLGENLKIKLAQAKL
GASC1 inh – inhibitors of human demethylase GASC-1 KDM4C. GST-KDM4C 2-372, H3K9me3 peptide, LANCE TR-FRET. inhibition, % at 12.5 µM. AID 720574. Q9H3R0. 96,000 tested, 0.15% active;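 active = mean replicate inhibition above about 25%, with at least 55% of replicates also reaching it, limit read from the data, passing the limit was not always enough; inconclusive = only one of those two conditions met; inactive = neither condition met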
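Test system – GST-tagged GASC-1 (JMJD2C) catalytic fragment, aa 2-372 · Medium – HEPES buffer, pH 7.5, plus ascorbate · Reagent – H3K9me3 peptide with Fe(II)/2OG · Compound – one test concentration per compound · Timing – 30 min reaction, 60 min detection, RT · Technique – TR-FRET with Eu antibody and ULight streptavidin, EDTA stop · Read-out basis – inhibition from TR-FRET ratio decrease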
Pf Dd2 growth – inhibitors of Plasmodium falciparum Dd2 growth | P. falciparum Dd2 growth, SYBR Green, 72 h; active compounds read low | activity change, % at 10 µM | 94,000 tested, 2.3% active | AID 1159554; in the data active = activity change below about -80%; inconclusive = no clear call, values can overlap the other calls
T cruzi growth-1 – T. cruzi proliferation inhibition | inhibition, % at 8.34 µM | T. cruzi beta-gal in NIH3T3, GalScreen luminescence, 90 h | 77,000 tested, 5.9% active;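 active = mean inhibition above about 93%, with at least 55% of replicates each passing it, limit read from the data, passing the limit was not always enough; inconclusive = only one of those two conditions holds; inactive = neither condition holds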
T cruzi growth-2 – inhibitors of T. cruzi proliferation. shares compounds with T cruzi growth-1. T. cruzi beta-gal in NIH3T3, GalScreen luminescence, 90 h. inhibition, % at 8.35 µM. 5,600 tested, 72% active. AID 651739;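 active = mean replicate inhibition above about 95% and at least 55% of replicates individually reaching it, limit read from the data; inconclusive = only one of the two criteria is met; inactive = neither criterion is met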
T cruzi growth-3 – blocks T. cruzi growth in NIH3T3 host cells; shares compounds with T cruzi growth-1; 5,600 tested, 21% active; AID 651740; inhibition, % at 2.09 µM; T. cruzi beta-gal in NIH3T3, GalScreen luminescence, 90 h;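 active = mean inhibition above about 95%, with at least 55% of replicates also reaching it, limit read from the data; inconclusive = meets just one of the two conditions; inactive = meets neither condition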
NIH3T3 tox – kills mouse NIH/3T3 fibroblasts; shares compounds with T cruzi growth-1; 5,600 tested, 14% active; cytotoxicity (signal decrease), % at 8.35 µM; NIH/3T3 viability, CellTiter-Glo ATP luminescence, 90 h; AID 651742;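 active = mean signal decrease across replicates above about 35% based on untreated-well scatter, with enough replicates individually passing, limit read from the data; inconclusive = no rule stated though some were filed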
NIH3T3 tox 2 – kills mouse NIH/3T3 fibroblasts. shares compounds with T cruzi growth-1. NIH/3T3 viability, CellTiter-Glo ATP luminescence, 90 h. inhibition, % at 24.9 µM. 5,600 tested, 56% active;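 active = mean loss of cell viability signal at or above a set limit, and enough replicates individually reaching it; inconclusive = meets only the mean limit or only the replicate share; inactive = meets neither condition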
Numbers stand for hits; i = inactive; ? = inconclusive; nt = no result shown; + = active, no number; ! = a repeat was not active.

SMILES | IDH1 R132H inh | GASC1 inh | Pf Dd2 growth | T cruzi growth-1 | T cruzi growth-2 | T cruzi growth-3 | NIH3T3 tox | NIH3T3 tox 2
CN(C)c1ccc2c(c1)[C@@H]1C[C@@H](CC(=O)NCc3cc(F)ccc3F)O[C@@H](CO)[C@@H]1O2 | i | i | -87.0 | + | i | i | i | i
C[C@@H]1CCCCO[C@@H](CN(C)Cc2ccc(Cl)c(Cl)c2)[C@@H](C)CN([C@H](C)CO)C(=O)c2cc(NC(=O)Nc3ccc4c(c3)OCO4)ccc2O1 | i | i | i | 104 | 104 | i | i | i
Cn1cnc(S(=O)(=O)N2CCCCN3[C@H](C2)[C@@H](c2ccc(-c4ccccc4)cc2)[C@@H]3CO)c1 | nt | i | i | 106 | 99 | i | i | i
O=C(Nc1cccc(F)c1)N1CCCCN2[C@H](CO)[C@@H](c3ccc(-c4ccccc4F)cc3)[C@H]2C1 | nt | i | i | 107.9 | i | 106.5 | 74.6 | 105.0
COCC(=O)N1C[C@H](C)[C@H](OC)CN(C)C(=O)c2cc(NC(=O)c3cnccn3)ccc2OC[C@H]1C | i | i | i | i | nt | nt | nt | nt
C/C=C/c1ccc([C@@H]2[C@@H](CO)N(c3nc(-c4ccccc4)cs3)[C@H]2C#N)cc1 | nt | i | i | nt | nt | nt | nt | nt
Cc1ccc(S(=O)(=O)N[C@H]2CC[C@@H](CCn3cc(-c4cccc(F)c4)nn3)O[C@H]2CO)cc1 | i | i | i | i | nt | nt | nt | nt
C=CC[C@]12N=C(c3ccc(OCCCO)cc3)O[C@H]1c1ccccc1CN(Cc1ccccc1)C2=O | i | nt | nt | nt | nt | nt | nt | nt
C[C@H]1CN([C@@H](C)CO)C(=O)c2c(c3ccccc3n2C)-c2ccccc2CO[C@H]1CN(C)Cc1ccccc1C(F)(F)F | nt | i | i | nt | nt | nt | nt | nt
C[C@H]1CN([C@@H](C)CO)C(=O)c2c(c3ccccc3n2C)-c2ccccc2CO[C@@H]1CN(C)C(=O)c1ccccc1 | nt | i | i | i | nt | nt | nt | nt
C[C@@H]1CCCCO[C@H](CN(C)S(=O)(=O)c2ccc(Cl)cc2)[C@H](C)CN([C@@H](C)CO)C(=O)c2cc(N(C)C)ccc2O1 | i | i | i | i | nt | nt | nt | nt
CC(C)NC(=O)N1[C@H](CO)[C@@H](c2ccc(-c3ccc(F)cc3)cc2)[C@@H]1C#N | nt | i | i | i | nt | nt | nt | nt
C[C@@H]1CN([C@@H](C)CO)C(=O)c2cc(NC(=O)Cc3cn(C)c4ccccc34)ccc2O[C@H]1CN(C)Cc1ccc(C(F)(F)F)cc1 | i | i | i | 113 | 105 | i | i | ?
CCOC(=O)COc1cccc(-c2nc3ccccc3s2)c1 | i | nt | nt | nt | nt | nt | nt | nt
C[C@@H]1CCCCO[C@H](CN(C)C(=O)Nc2ccc(F)cc2)[C@H](C)CN([C@@H](C)CO)C(=O)c2cc(NC(=O)Cc3ccccc3)ccc2O1 | i | i | -81.8 | 103.4 | 103.8 | i | i | i
CCCNC(=O)N1CCC2(CC1)CN(C(C)=O)[C@H](CO)c1[nH]c3cc(OC)ccc3c12 | nt | i | i | nt | nt | nt | nt | nt
COc1ccc(C#Cc2cnc3c(c2)C(=O)N([C@@H](C)CO)C[C@@H](C)[C@H](CN(C)CC2CCCC2)O3)cc1 | i | nt | i | 111.4 | 99.1 | i | 117.7 | 103.6
CO[C@@H]1CN(C)C(=O)c2cc(NC(=O)c3ccccc3F)ccc2OC[C@H](C)N(C(=O)c2ccccc2F)C[C@@H]1C | i | i | -83.0 | 102.2 | i | i | i | 39.8
N#C[C@H]1[C@H](c2ccc(C#Cc3cccc(F)c3)cc2)[C@@H](CO)N1C(=O)C1CCC1 | nt | i | i | 97.0 | 97.2 | 108.8 | i | i
C[C@@H]1CCCCO[C@H](CN(C)C(=O)c2ccccc2)[C@@H](C)CN([C@H](C)CO)C(=O)c2cc(NC(=O)Nc3ccc(C(F)(F)F)cc3)ccc2O1 | i | i | i | ? | 105.8 | i | i | 32.9
C[C@@H]1CN([C@H](C)CO)S(=O)(=O)c2ccc(-c3ccc(C#N)cc3)cc2O[C@H]1CN(C)C(=O)Nc1cc(F)ccc1F | nt | i | i | 109.4! | i | i | 80.7 | 83.0
CN1c2ccc(-c3ccccc3)cc2[C@@H]2[C@@H](CCN2C(=O)c2ccccc2)[C@@H]1CO | nt | i | i | i | nt | nt | nt | nt
CCS(=O)(=O)N1CC(=O)N2[C@H](CO)[C@@H](c3ccc(-c4ccccc4F)cc3)[C@H]2C1 | nt | i | i | nt | nt | nt | nt | nt
CN(C)CC(=O)Nc1ccc2c(c1)[C@H]1C[C@@H](CC(=O)N3CCc4ccccc4C3)O[C@H](CO)[C@H]1O2 | i | i | i | 105 | i | i | i | i
Cc1ccc(-c2ccc([C@@H]3[C@@H](CO)N4CCCCN(C(=O)Nc5ccccc5)C[C@@H]34)cc2)cc1 | nt | i | i | 110 | 106 | i | i | 104
SMILES | IDH1 R132H inh | GASC1 inh | Pf Dd2 growth | T cruzi growth-1 | T cruzi growth-2 | T cruzi growth-3 | NIH3T3 tox | NIH3T3 tox 2
CC(=O)N(C)C[C@H]1Oc2cc(C#CC3CCCCC3)ccc2S(=O)(=O)N([C@H](C)CO)C[C@@H]1C | i | i | i | ? | 103.5 | i | 42.0 | ?
C[C@H](CO)N1C[C@H](C)[C@@H](CN(C)C(=O)C2CCCCC2)OCCCC[C@H](C)Oc2ccc(NC(=O)Nc3ccc4c(c3)OCO4)cc2C1=O | i | i | i | 111 | i | i | i | i
C[C@@H]1CCCCO[C@H](CN(C)Cc2ccc3c(c2)OCO3)[C@H](C)CN([C@@H](C)CO)C(=O)c2cc(NC(=O)c3ccncc3)ccc2O1 | i | i | i | 112 | i | i | i | i
C[C@@H]1CN([C@H](C)CO)S(=O)(=O)c2ccc(C3=CCCC3)cc2O[C@H]1CN(C)CC1CCCC1 | i | i | i | 105 | i | i | 59 | 105
CC(=O)Nc1ccc2c(c1)C(=O)N(C)[C@@H]1CC[C@@H](CC(=O)NCc3ccccc3)O[C@@H]1CO2 | nt | i | i | i | nt | nt | nt | nt
CN(C)c1ccc2c(c1)[C@H]1C[C@H](CC(=O)NCc3ccc(-c4ccccc4)cc3)O[C@H](CO)[C@H]1O2 | nt | i | i | nt | nt | nt | nt | nt
CCNC(=O)[C@@H]1[C@@H](CO)[C@@H]2Cn3c(ccc(-c4ccccc4)c3=O)[C@H]1N2C(=O)CC1CC1 | nt | i | i | nt | nt | nt | nt | nt
N[C@H]1CC[C@H](CCn2cc(C3CCCCC3)nn2)O[C@@H]1CO | i | i | i | i | nt | nt | nt | nt
COc1ccc(S(=O)(=O)N(C)C[C@H]2Oc3ccc(NC(=O)Cc4cn(C)c5ccccc45)cc3C(=O)N([C@@H](C)CO)C[C@H]2C)cc1 | i | i | i | 99 | 108 | i | i | 61
